Screening data (PubChem)
S1P4 agonist = agonists of human S1P4 receptor. O95977. S1P4-expressing cell line, agonist reporter assay. activation, % at 4.98 µM. 0.35% of 220,000 active. AID 1509; in the data active = activation above about 11%
NPY-Y1 antag = blocks the human neuropeptide Y Y1 receptor; 1% of 200,000 active; P25929; inhibition, % at 3.6 µM; HEK293-CNG Y1 cells, membrane potential fluorescence; NPY at EC95, then isoproterenol;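 active = inhibition above the campaign mean inhibition of all tested compounds plus 3 SD, cut at about 20% in these data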
Target sequence (P25929 whole entry, looked up): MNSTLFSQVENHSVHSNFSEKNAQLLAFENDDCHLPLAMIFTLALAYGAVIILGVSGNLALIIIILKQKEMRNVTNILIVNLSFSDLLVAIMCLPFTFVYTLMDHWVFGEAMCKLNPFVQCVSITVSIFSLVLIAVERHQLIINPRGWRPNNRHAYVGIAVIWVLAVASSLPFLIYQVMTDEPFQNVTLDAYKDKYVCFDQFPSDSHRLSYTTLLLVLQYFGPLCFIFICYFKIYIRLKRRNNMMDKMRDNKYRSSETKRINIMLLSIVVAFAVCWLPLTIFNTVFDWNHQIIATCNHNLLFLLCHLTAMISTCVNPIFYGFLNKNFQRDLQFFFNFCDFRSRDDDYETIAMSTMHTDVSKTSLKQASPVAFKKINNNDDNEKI
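Test system: HEK293 cells co-expressing NPY Y1 receptor and cyclic-nucleotide gated channel; Also added: NPY (25 nM), isoproterenol (1 µM), Ro 20-1724 (25 µM); Compound dosing: one concentration, 3.6 µM, in 0.4% DMSO; Timing: dye 3 h, compound 60 min room temperature, stimulation 45 min; Technique: Membrane-potential fluorescent dye readout.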
NPY-Y1 PAM-ag = potentiates or activates human NPY-Y1 receptor; P25929; NPY-Y1 expressing cells, potentiator/agonist activation; activation, % at 3.6 µM; 0.37% of 220,000 active; AID 1304; in the data active = activation above about 33%, passing the limit was not always enough;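 note: cells stimulated with NPY at EC10 then isoproterenol at EC100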
NPY-Y2 antag = antagonists of human neuropeptide Y receptor Y2 | P49146 | NPY-Y2 expressing cells, antagonist mode | inhibition, % at 2.7 µM | 0.99% of 140,000 active; in the data active = inhibition above about 17%
Target sequence (P49146 whole entry, looked up): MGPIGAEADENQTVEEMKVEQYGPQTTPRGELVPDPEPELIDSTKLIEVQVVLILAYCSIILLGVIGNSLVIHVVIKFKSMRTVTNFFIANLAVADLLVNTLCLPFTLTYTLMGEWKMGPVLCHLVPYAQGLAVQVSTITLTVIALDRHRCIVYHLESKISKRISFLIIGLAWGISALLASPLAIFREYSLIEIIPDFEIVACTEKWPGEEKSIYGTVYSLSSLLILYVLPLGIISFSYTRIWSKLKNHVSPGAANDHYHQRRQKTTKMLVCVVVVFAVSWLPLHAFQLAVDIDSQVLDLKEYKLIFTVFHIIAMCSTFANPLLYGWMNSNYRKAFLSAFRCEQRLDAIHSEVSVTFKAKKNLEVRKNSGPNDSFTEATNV
S1P4 antag = blocks the human S1P4 receptor; inhibition, % at 4.98 µM; O95977; 0.26% of 220,000 active; S1P4-expressing cells, antagonist mode, reporter read-out; in the data active = inhibition above about 29%
NPY2 pot ag = potentiators or agonists of human neuropeptide Y receptor Y2; P49146; cells expressing NPY-Y2, potentiator/agonist read-out; activation, % at 3.6 µM; 0.45% of 220,000 active; AID 1359; in the data active = activation above about 27%;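 note: cells stimulated with NPY near EC25 plus isoproterenol at EC100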
NPY-Y2 confirm = human NPY-Y2 potentiation or agonism, confirmation; cell-based NPY-Y2 potentiator/agonist assay; 20% of 450 active; activation, % at 3.6 µM; shares compounds with NPY2 pot ag; in the data active = activation above about 33%
NPY-Y1 potentiator = counter-screen for NPY-Y2 potentiators or agonists: NPY-Y1 potentiators or agonists; shares compounds with NPY2 pot ag; Y1 HEK293-CNG cells, membrane potential fluorescence; activation, % at 3.6 µM; 20% of 450 active; AID 1651; in the data active = activation above about 45%;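 note: cells stimulated with submaximal NPY then isoproterenol with phosphodiesterase inhibitor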
NPY-Y1 agonist 2 = counter-screen for NPY-Y2 potentiators: agonists of human NPY-Y1; 37% of 450 active; HEK293 Y1-CNGC, membrane potential fluorescence, agonism; shares compounds with NPY2 pot ag; activation, % at 3.6 µM;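 active = activation above the mean of DMSO-only control wells plus 3 SD, cut at about 18% in these data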;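 note: cells stimulated with 1 µM isoproterenol plus the PDE inhibitor Ro 20-1724; Y1 agonists lower the membrane potential dye signal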
CNGC inhibitor = cyclic nucleotide gated channel inhibition as counter-screen; shares compounds with NPY2 pot ag; HEK293-CNG parental, isoproterenol cAMP, membrane potential fluorescence; inhibition, % at 3.6 µM; 32% of 450 active; AID 1703;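 active = inhibition above the control-well mean plus 3 SD of those wells, cut at about 22% in these data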
Y2 agonist ctr = activates human NPY-Y2 receptor in potentiator counter-screen. shares compounds with NPY2 pot ag. HEK293 Y2/CNGC cells, membrane potential fluorescence, agonist mode. 56% of 450 active. activation, % at 3.6 µM;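 active = activation above the mean of solvent-only control wells plus 3 SD, cut at about 10% in these data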;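 note: cells stimulated by isoproterenol with no NPY added so direct agonism is tested; agonism lowers probe fluorescence through less cAMP and CNG channel opening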
Each line names hits and unclear results; the compound was inactive in the other large screens (follow-up assays come after a bar, where shown). In the library only some 2.4% were active in any assay of this set; here they are far more common.

Cc1ccc(SCC(=O)Nc2cc([N+](=O)[O-])ccc2O)cc1	none (no result: NPY-Y2 antag)
COC(=O)c1ccc(NC(=O)CN(c2ccc(C)cc2)S(=O)(=O)c2c(C)nn(C)c2C)cc1	NPY2 pot ag 39.6 | NPY-Y2 confirm inactive | NPY-Y1 potentiator inactive | NPY-Y1 agonist 2 48.0 | CNGC inhibitor 34.9 | Y2 agonist ctr 35.9
OCCN(CCO)c1ccc(C(c2ccccc2Cl)c2ccc(N(CCO)CCO)cc2Cl)c(Cl)c1	NPY2 pot ag 34.2 | NPY-Y2 confirm 34.7 | NPY-Y1 potentiator 47.5 | NPY-Y1 agonist 2 30.9 | CNGC inhibitor 37.4 | Y2 agonist ctr 38.6
CCOC(=O)C1=C(Cn2cnc3ccccc32)NC(=O)NC1c1cc(C)ccc1C (centres undefined)	NPY2 pot ag 32.9 | NPY-Y2 confirm inactive | NPY-Y1 potentiator inactive | NPY-Y1 agonist 2 20.1 | CNGC inhibitor 22.6 | Y2 agonist ctr 22.8
COc1ccc(CN(Cc2cc3cccc(C)c3n3nnnc23)C(=O)N2CCOCC2)cc1	none (no result: NPY-Y2 antag)
OCCNc1ncnc2c1c(-c1ccccc1)c(-c1ccccc1)n2Cc1ccco1	none
Cc1ccc(S(=O)(=O)Cn2nnnc2C(CC(C)C)N2CCN(c3ccc(F)cc3)CC2)cc1 (centres undefined)	none
CN(/N=C/c1ccc(O)cc1O)c1ncc(C(F)(F)F)cc1Cl	none (no result: NPY-Y1 antag, NPY-Y2 antag)
CCC(c1nnnn1CCOC)N1CCN(Cc2ccccc2OC)CC1 (centres undefined)	none
COc1ccc(-n2nnnc2SCC(=O)NCCc2ccccc2)cc1OC	NPY2 pot ag 56.4 (no result: NPY-Y2 antag) | NPY-Y2 confirm inactive | NPY-Y1 potentiator inactive | NPY-Y1 agonist 2 inactive | CNGC inhibitor inactive | Y2 agonist ctr 16.6
Cc1ccc(N2C(SCC(=O)O)=NC(=Nc3cccc(C)c3)C23CCCC3)cc1	NPY2 pot ag 70.3 (no result: NPY-Y2 antag) | NPY-Y2 confirm inactive | NPY-Y1 potentiator inactive | NPY-Y1 agonist 2 inactive | CNGC inhibitor inactive | Y2 agonist ctr inactive
O=[N+]([O-])c1ccc2[nH]ncc2c1	none (no result: NPY-Y2 antag)
CCOC(=O)/C=C1\NC(C)(C)Cc2cc(OC)c(OC)cc21	none
CC(=O)N1CCN(c2ccc(NC(=O)c3ccc(Br)o3)cc2Cl)CC1	none (no result: NPY-Y2 antag)
CCN(CC)C(=O)Cn1c(=O)oc2ccccc21	none (no result: NPY-Y1 antag, NPY-Y2 antag)
Fc1ccc(Nc2ccnc(Nc3ccc(F)cc3)n2)cc1	NPY2 pot ag 32.1 | NPY-Y2 confirm inactive | NPY-Y1 potentiator inactive | NPY-Y1 agonist 2 inactive | CNGC inhibitor 23.7 | Y2 agonist ctr 26.5
CCOC(=O)Nc1nnc(-c2cccc(OC)c2)s1	NPY2 pot ag 48.8 | NPY-Y2 confirm inactive | NPY-Y1 potentiator inactive | NPY-Y1 agonist 2 24.7 | CNGC inhibitor inactive | Y2 agonist ctr inactive
NS(=O)(=O)c1ccc(N/N=C2/CCCCC2C2CCCCC2)c([N+](=O)[O-])c1 (centres undefined)	NPY2 pot ag 39.1 | NPY-Y2 confirm 57.2 | NPY-Y1 potentiator 61.2 | NPY-Y1 agonist 2 59.7 | CNGC inhibitor 40.9 | Y2 agonist ctr 67.2
O=C(NC(=S)NCc1cccnc1)c1cccc2ccccc12	none (no result: NPY-Y2 antag)
O=C1C(=O)c2ccc(-c3ccccc3)cc2-c2ccccc21	none
N#Cc1ccsc1NC(=O)c1ccc(Cl)c([N+](=O)[O-])c1	NPY2 pot ag 50.7 (no result: NPY-Y1 antag, NPY-Y2 antag) | NPY-Y2 confirm inactive | NPY-Y1 potentiator inactive | NPY-Y1 agonist 2 inactive | CNGC inhibitor inactive | Y2 agonist ctr inactive
Cc1ccc(NC2=Nc3ccccc3CS2)cc1	NPY2 pot ag 36.5 | NPY-Y2 confirm inactive | NPY-Y1 potentiator inactive | NPY-Y1 agonist 2 inactive | CNGC inhibitor inactive | Y2 agonist ctr inactive
Cc1c(Cl)cccc1Nc1nc(N)nc(CSC(=S)N2CCOCC2)n1	none (no result: NPY-Y2 antag)
N#C/C(=C(/O)c1cccc(F)c1)c1nc2ccccc2s1	NPY2 pot ag 103.4 (no result: NPY-Y1 antag, NPY-Y2 antag) | NPY-Y2 confirm inactive | NPY-Y1 potentiator inactive | NPY-Y1 agonist 2 inactive | CNGC inhibitor inactive | Y2 agonist ctr inactive
COc1cccc(N2CCN(C(=O)c3nc4nc(C)cc(C)n4n3)CC2)c1	none (no result: NPY-Y2 antag)
COc1ccc(-c2[nH]ncc2C=O)cc1OC	none (no result: NPY-Y2 antag)
O=C(NCCc1cccc(Cl)c1)c1ccc(Cl)c([N+](=O)[O-])c1	NPY2 pot ag 35.0 | NPY-Y2 confirm inactive | NPY-Y1 potentiator inactive | NPY-Y1 agonist 2 21.9 | CNGC inhibitor 27.3 | Y2 agonist ctr 25.5
OCCN(CCO)c1ccc2ccccc2c1	none (no result: NPY-Y2 antag)
Fc1ccccc1-c1nc(NCCCN2CCOCC2)c2ccccc2n1	none
N#C/C(=N\Nc1ccc(Cl)cc1)C(=O)c1ccccc1	NPY2 pot ag 47.3 | NPY-Y2 confirm inactive | NPY-Y1 potentiator inactive | NPY-Y1 agonist 2 inactive | CNGC inhibitor inactive | Y2 agonist ctr 19.8
Cc1cccc(C)c1NC(=O)NC1(C(=O)NCCN2CCOCC2)CCCCC1	none (no result: NPY-Y2 antag)
Cc1cccc2sc(NC(=O)C3CCN(S(=O)(=O)c4cc([N+](=O)[O-])ccc4Cl)CC3)nc12	NPY2 pot ag 40.4 | NPY-Y2 confirm inactive | NPY-Y1 potentiator inactive | NPY-Y1 agonist 2 23.7 | CNGC inhibitor inactive | Y2 agonist ctr 41.4
NC(=O)C1CCN(CC(=O)Nc2cccc(C(=O)Nc3cccc(C(F)(F)F)c3)c2)CC1	NPY2 pot ag 41.4 | NPY-Y2 confirm inactive | NPY-Y1 potentiator inactive | NPY-Y1 agonist 2 inactive | CNGC inhibitor inactive | Y2 agonist ctr inactive
O=C(Nc1ccccc1Cl)c1c(F)c(F)c(F)c(F)c1F	NPY2 pot ag 31.6 | NPY-Y2 confirm inactive | NPY-Y1 potentiator inactive | NPY-Y1 agonist 2 inactive | CNGC inhibitor inactive | Y2 agonist ctr 16.1
CN(C)CCCNC1=CC(=O)OC12CCCCC2	none
c1ccc2c(-c3csc(-c4ccncc4)n3)c[nH]c2c1	NPY2 pot ag 33.4 (no result: NPY-Y2 antag) | NPY-Y2 confirm inactive | NPY-Y1 potentiator 53.4 | NPY-Y1 agonist 2 50.7 | CNGC inhibitor 38.6 | Y2 agonist ctr 33.8
Cc1ccc(NS(=O)(=O)c2cccc(C(=O)N/N=C/c3ccc4c(c3)OCCO4)c2)c(C)c1	none
Cc1cccc(C)c1NS(=O)(=O)c1ccc(NC(=O)c2ccc(Cl)c([N+](=O)[O-])c2)cc1	NPY2 pot ag 38.1 | NPY-Y2 confirm 34.6 | NPY-Y1 potentiator inactive | NPY-Y1 agonist 2 36.6 | CNGC inhibitor 29.0 | Y2 agonist ctr 42.6
Cc1ccc(CCNC(=O)c2cc(-c3ccncc3)nc3ccccc23)cc1	none (no result: NPY-Y1 antag, NPY-Y2 antag)
